The nature of series [1]: Plasma OpiCa1 concentration in vivo by ELISA. The following applies: mice, injection of free OpiCa1 5 mg/kg. (In general: In an ELISA, binding on a coated surface is turned into a signal by an enzyme label.)
A further series deals with RyRs. Particulars: read-out: affinity between OpiCa1 and RyRs; cited from earlier work.
For series [2], the system named is ICR mice. Nature of the series: H&E staining pathological examination of heart. The class given is in vivo. The following applies: 12 h after intravenous injection, n = 6. In short, it runs like this:
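Twelve hours after intravenous dosing (test compound at 5 mg/kg peptide equivalent, free peptide, empty carrier or control; n = 6), heart tissue was fixed in 4 % paraformaldehyde. It then underwent routine hematoxylin-eosin staining for histopathological examination.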

The subject of series [3] is ICR mice. Description: Blood biochemical examinations. It is filed as in vivo. Particulars: i.v. 5 mg/kg OpiCa1 equivalent, 12 h, n = 6. Put shortly: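 Blood was drawn from the inner canthus into anticoagulant tubes 12 h after dosing and assayed for ALT, AST, CK, CK-MB, LDH, creatinine and uric acid. Data are mean ± SD; two-group comparisons used two-tailed Mann-Whitney tests.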

The subject of a further series is cardiac tissue. Description: Cardiac immunohistochemistry with OpiCa1 polyclonal antibody. The class given is in vivo. The following applies: mice, 12 h, self-prepared OpiCa1 polyclonal antibody, n = 6; in words.
In another series the test system is H9C2 cells. Description: Flow cytometry, Annexin V-FITC / propidium iodide apoptosis. The following applies: 100 μM OpiCa1, 12 h, Annexin V-FITC/PI flow cytometry. It is filed as cell-based, rat. For orientation: In flow cytometry, cells or beads pass a laser one at a time.
For series [4], the system named is SR Ca^2+ overload related tachyarrhythmias in CPVT. Particulars: cited from earlier work.

On to Opicalcin1 [OpiCa1], for which, in series [1], the “time to complete disappearance from plasma” value is no more than 48 h. Besides, the Kd at RyRs is roughly 0.3 nM. Moreover, the “pathological examination of heart (H&E)” value in the series with ICR mice [2] was “clear myocardial fibers and stripes”. In the series on ICR mice [3], the “cardiac function (CK, CK-MB, and LDH)” value is recorded as “no significant differences”; the “liver function (ALT and AST)” value is recorded as “no significant differences”; the “renal function (Crea and UA)” value is given as “no significant differences”. The “distribution in cardiac tissue by immunohistochemistry” value in the series on cardiac tissue is “significantly distributed in cardiac tissue”. For the same substance, the “proportion of apoptotic cells” value in the series on H9C2 cells is recorded as “about 1.5%”.
For Imperacalcin, the “antagonism of SR Ca^2+ overload related tachyarrhythmias” value in series [4] was “can antagonize SR Ca^2+ overload related tachyarrhythmias such as PVCs and non-sustained BVTs in CPVT”.

Source of the values: paper PMC10682124 (Materials Today Bio, 2023).
